Measurements of several laboratories.
Compare with care: the assays were run in different laboratories.
Target: Dual specificity protein kinase CLK3 (CLK3, Homo sapiens, UniProt P49761)

Structure (SMILES)	assay	conditions	endpoint	value
CCn1cnc2c(Nc3cccc(Cl)c3)nc(N[C@H]3CCCC[C@H]3N)nc21	enzyme activity, inhibitor	0.5 µM	remaining activity	99.8%
Cn1cc(-c2cc(F)cc(N3CCn4c(cc5c4CCCC5)C3=O)c2CO)cc(Nc2ccc(N3CCN(C4COC4)CC3)cn2)c1=O	enzyme activity, inhibitor	0.1 µM	inhibition	11%
CC(C)(C)c1cc(C=C(C#N)C#N)cc(Br)c1O	enzyme activity, inhibitor	0.5 µM	remaining activity	122%
Cn1cncc1[C@@](O)(COc1ccc(C#N)cc1-c1ccc(OC(F)(F)F)cc1)c1ccc(C#N)cc1	cell-free assay, competition with immobilised ligand	1 µM	remaining binding	100%
C#Cc1n[nH]c2c(-c3cn([C@@H](C)c4ccccn4)c(=O)[nH]c3=O)cc(F)cc12	enzyme activity, inhibitor	0.1 µM	inhibition	0.7%
Nc1ncc(-c2nc(N3CCOCC3)nc(N3CCOCC3)n2)c(C(F)F)n1	binding, competition with immobilised ligand	10 µM	remaining binding	90%
Cn1cc(-c2cccc(N3CCc4c(sc5c4CC(C)(C)C5)C3=O)c2CO)cc(Nc2ccncn2)c1=O	enzyme activity, inhibitor	1 µM	inhibition	4%
COc1ncccc1-c1cnn2ccc(N3CCN(C(=O)OC(C)C)CC3)nc12	binding, competition with immobilised ligand	1 µM	remaining binding	78%
COc1cc(Nc2ncc(F)c(Nc3ccc4c(n3)NC(=O)C(C)(C)O4)n2)cc(OC)c1OC	binding, competition with immobilised ligand	10 µM	inhibition	78%
Cc1nn(C)cc1-c1nc2c(N3CCN(Cc4ccc(Cl)cc4)CC3)c(Cl)cnc2[nH]1	binding, competition with immobilised ligand	1 µM	remaining binding	88%
N#CC1(c2ccccn2)CCN(Cc2cc(C(=O)O)c(=O)n3ccccc23)CC1	cell-free assay, competition with immobilised ligand	1 µM	remaining binding	100%
